The results in this text go back to ChEMBL document CHEMBL1140709, “Design, synthesis, and biological evaluation of (E)-styrylbenzylsulfones as novel anticancer agents” (J Med Chem, 2008).

Common to all, as to type: functional, cell-based
In assay [1] the test system is BT-20. Kind of assay: Antitumor activity against human BT20 cells by trypan blue exclusion assay. A digest of the protocol:
(§1)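 Tumour cells were grown in DMEM or RPMI with 10% fetal bovine serum and 1 unit/mL penicillin-streptomycin. They were seeded in six-well dishes at 1.0 × 10⁵ cells/mL/well, and compound was added 24 h later over a range of concentrations. After 96 h of exposure, viable cells in duplicate wells were counted by trypan blue exclusion.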

Assay [2] has as its system DU-145. Kind of assay: Antitumor activity against AR-negative human DU145 cells by trypan blue exclusion assay. A digest of the protocol: as §1
The subject of assay [3] is DLD-1. Kind of assay: Antitumor activity against human DLD1 cells by trypan blue exclusion assay. A digest of the protocol: as §1
A short description of assay [4]: Antitumor activity against human H157 cells by trypan blue exclusion assay. Particulars: NCI-H157. The procedure, abridged:
as §1

For orientation: IC50 means the point on the concentration scale where inhibition reaches its midpoint. Low readings indicate greater potency, high ones weaker potency. Turning to `COc1ccc(CS(=O)(=O)/C=C/c2ccc([N+](=O)[O-])cc2)cc1`, the IC50 in assay [1] came out at 5 µM; in assay [2] it was 7.5 µM; in assay [3], 5 µM; in assay [4], 7.5 µM.

Take `COc1ccc(CS(=O)(=O)/C=C/c2cc(OC)c(OC)c(OC)c2)cc1O`: the half-inhibitory concentration (IC50) was 7.5 µM in assay [1], 5 µM in assay [2], 10 µM in assay [3] and 10 µM in assay [4].

As for `COc1ccc(CS(=O)(=O)/C=C/c2ccc(Cl)cc2)cc1`, the IC50 is 2 µM in assay [1], 2.5 µM in assay [2], 3 µM in assay [3] and 3.5 µM in assay [4].

With `COc1ccc(CS(=O)(=O)/C=C/c2cc(OC)ccc2OC)cc1`, the IC50 in assay [1], in assay [2], in assay [3] and in assay [4] was > 20 µM in each case.

Consider `COc1ccc(CS(=O)(=O)/C=C/c2ccc(F)cc2OC)cc1`, for which the IC50 in assay [1] is 15 µM; in assay [2], 10 µM; in assay [3] it was 15 µM; in assay [4], 20 µM.

Turning to `COc1ccc(CS(=O)(=O)/C=C/c2ccc(F)cc2Cl)cc1`, the IC50 in assay [1] amounted to 2.5 µM; in assay [2] it was 2 µM; in assay [3], 4 µM; in assay [4], 2.5 µM.

For `COc1ccc(CS(=O)(=O)/C=C/c2cc(OC)c(OC)cc2OC)cc1`, the IC50 in assay [1], in assay [2], in assay [3] and in assay [4] was > 20 µM each time.

Consider `COc1cc(OC)c(/C=C/S(=O)(=O)Cc2ccc(OC)c(OC)c2OC)c(OC)c1`, for which the IC50 turned out to be 15 µM in assay [1], 12.5 µM in assay [2], 15 µM in assay [3] and 15 µM in assay [4].

As for `COc1ccc(CS(=O)(=O)/C=C/c2c(OC)cccc2OC)cc1`, the IC50 in assay [1] was found to be 0.4 µM; in assay [2], 0.25 µM; in assay [3], 0.7 µM; in assay [4], 0.7 µM.

In the case of `COc1ccc(CS(=O)(=O)/C=C/c2c(OC)cc(F)cc2OC)cc1`, the IC50 in assay [1] came out at 0.75 µM; in assay [2], 0.5 µM; in assay [3], 0.75 µM; in assay [4], 0.5 µM.

In the case of `COc1ccc(CS(=O)(=O)/C=C/c2c(OC)cc(O)cc2OC)cc1O`, the IC50 in assay [1] is 0.25 µM; in assay [2] it was 0.5 µM; in assay [3], 0.5 µM; in assay [4], 0.5 µM.

Take `COc1ccc(CS(=O)(=O)/C=C/c2c(C)cc(C)cc2C)cc1`: the IC50 in assay [1], in assay [2], in assay [3] and in assay [4] was > 20 µM each time.

As for `COc1ccc(CS(=O)(=O)/C=C/c2ccc(OC)cc2OC)cc1`, the IC50 in assay [1], in assay [2], in assay [3] and in assay [4] was > 20 µM in each case.

With `COc1ccc(CS(=O)(=O)/C=C/c2cc(OC)cc(OC)c2)cc1`, the IC50 in assay [1], in assay [2], in assay [3] and in assay [4] was > 20 µM each time.

For `COc1cc(OC)c(/C=C/S(=O)(=O)Cc2ccc(C(=O)O)cc2)c(OC)c1`, the IC50 came to 15 µM in assay [1], 10 µM in assay [2], 15 µM in assay [3] and 17.5 µM in assay [4].

Consider `COc1cc(OC)c(/C=C/S(=O)(=O)Cc2ccc(O)cc2)c(OC)c1`, for which the IC50 is 15 µM in assay [1], 7.5 µM in assay [2], 20 µM in assay [3] and 20 µM in assay [4].

Turning to `COc1cc(OC)c(/C=C/S(=O)(=O)Cc2ccc([N+](=O)[O-])cc2)c(OC)c1`, the IC50 in assay [1] worked out at 15 µM; in assay [2] it was 15 µM; in assay [3], 15 µM; in assay [4], 20 µM.

`COc1ccc(CS(=O)(=O)/C=C/c2cc(OC)c(OC)c(OC)c2)cc1`: the IC50 in assay [1], in assay [2], in assay [3] and in assay [4] was > 20 µM in each case.

Turning to `COc1cc(OC)c(/C=C/S(=O)(=O)Cc2ccc(OC(F)(F)F)cc2)c(OC)c1`, the IC50 in assay [1] stood at 3 µM; in assay [2], 4 µM; in assay [3] it was 4 µM; in assay [4] it was 6 µM.

On to `COc1ccc(CS(=O)(=O)/C=C/c2ccc(N)cc2)cc1`, for which the IC50 in assay [1], in assay [2], in assay [3] and in assay [4] was > 20 µM throughout.

Take `COc1ccc(CS(=O)(=O)/C=C/c2c(C)cccc2C)cc1`: the IC50 in assay [1], in assay [2], in assay [3] and in assay [4] was > 20 µM throughout.

On to `COc1cc(OC)c(/C=C/S(=O)(=O)Cc2ccc(Cl)cc2)c(OC)c1`, for which the IC50 in assay [1] stood at 10 µM; in assay [2], 7.5 µM; in assay [3], 15 µM; in assay [4] it was 15 µM.

Turning to `COc1ccc(CS(=O)(=O)/C=C/c2ccc(F)cc2)cc1`, the IC50 in assay [1] was found to be 1.5 µM; in assay [2], 1.25 µM; in assay [3], 2 µM; in assay [4], 2.5 µM.

Regarding `COc1cc(OC)c(/C=C/S(=O)(=O)Cc2cc(OC)c(OC)c(OC)c2)c(OC)c1`, the half-inhibitory concentration (IC50) in assay [1], in assay [2], in assay [3] and in assay [4] was > 20 µM in each case.

For the molecule `COc1ccc(CS(=O)(=O)/C=C/c2c(OC)cc(O)cc2OC)cc1`, the IC50 in assay [1], in assay [2], in assay [3] and in assay [4] was > 20 µM throughout.

As to `COc1ccc(CS(=O)(=O)/C=C/c2ccc(OC)c(OC)c2)cc1`, the concentration for half-maximal inhibition (IC50) in assay [1], in assay [2], in assay [3] and in assay [4] was > 20 µM each time.

For the molecule `COc1ccc(CS(=O)(=O)/C=C/c2cc(C)cc(C)c2)cc1`, the IC50 in assay [1], in assay [2], in assay [3] and in assay [4] was > 20 µM in each case.

As for `COc1cc(OC)c(/C=C/S(=O)(=O)Cc2ccc(C#N)cc2)c(OC)c1`, the IC50 in assay [1] was 12.5 µM; in assay [2], 7.5 µM; in assay [3], 20 µM; in assay [4], 15 µM.

Turning to `COc1ccc(CS(=O)(=O)/C=C/c2ccc(C)cc2C)cc1`, the IC50 stood at 15 µM in assay [1], 12 µM in assay [2], 15 µM in assay [3] and 15 µM in assay [4].

Take `COc1ccc(CS(=O)(=O)/C=C/c2ccc(OC)c(OC)c2OC)cc1`: the IC50 in assay [1], in assay [2], in assay [3] and in assay [4] was > 20 µM throughout.

As to `COc1ccc(CS(=O)(=O)/C=C/c2ccccc2OC)cc1`, the IC50 turned out to be 5 µM in assay [1], 3.5 µM in assay [2], 7.5 µM in assay [3] and 5 µM in assay [4].

For the molecule `COc1ccc(/C=C/S(=O)(=O)Cc2ccc(OC)cc2)cc1`, the IC50 in assay [1], in assay [2], in assay [3] and in assay [4] was > 20 µM in each case.
